From ChEMBL document CHEMBL4152328, “Design, synthesis, in vitro and in silico evaluation of a new series of oxadiazole-based anticancer agents as potential Akt and FAK inhibitors” (Eur J Med Chem, 2018)
Calls of active or inactive are those of the source. No cut-off for these calls is given here.

Key:
C6 [1] = experiment: Cytotoxicity against rat C6 cells assessed as decrease in cell viability after 24 hrs by MTT assay; format: functional, cell-based; conditions: C6, 24 h
Procedure, shortened: (§1)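 Viability was read as cellular MTT reduction. Cisplatin and GSK690693 were run as reference controls. IC50 values were derived for each cell line.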

A549 [2] = experiment: Cytotoxicity against human A549 cells assessed as decrease in cell viability after 24 hrs by MTT assay; format: functional, cell-based; conditions: A549, 24 h; procedure, shortened: as §1
NIH3T3 = experiment: Cytotoxicity against mouse NIH/3T3 cells assessed as decrease in cell viability after 24 hrs by MTT assay; format: cell-based; conditions: NIH3T3, 24 h; procedure, shortened: as §1
[3] = Selectivity index, ratio of IC50 for mouse NIH/3T3 cells to IC50 for rat C6 cells; format: toxicity; conditions: NIH/3T3 cells versus C6 cells, read-out: Ratio IC50
Procedure, shortened: (§2)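 Selectivity index = IC50 for NIH/3T3 normal fibroblasts / IC50 for the cancer line (A549 or C6). […] An IC50 above 403.00 was taken as 403.00.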

[4] = Selectivity index, ratio of IC50 for mouse NIH/3T3 cells to IC50 for human A549 cells; format: toxicity; conditions: NIH/3T3 cells versus A549 cells, read-out: Ratio IC50; procedure, shortened: as §2
C6 [5] = experiment: Induction of apoptosis in rat C6 cells assessed as early/late apoptotic cells at IC50 after 24 hrs by Annexin V-FITC/PI staining based flow cytometry (reference value: 8%); format: functional
C6 [6] = experiment: Induction of apoptosis in rat C6 cells assessed as viable cells at IC50 after 24 hrs by Annexin V-FITC/PI staining based flow cytometry (reference value: 90%); format: functional
A549 [7] = experiment: Induction of apoptosis in human A549 cells assessed as early/late apoptotic cells at IC50 after 24 hrs by Annexin V-FITC/PI staining based flow cytometry (reference value: 7.1%); format: functional
A549 [8] = experiment: Induction of apoptosis in human A549 cells assessed as viable cells at IC50 after 24 hrs by Annexin V-FITC/PI staining based flow cytometry (reference value: 89%); format: functional
C6 [9] = experiment: Induction of mitochondrial membrane potential loss in rat C6 cells assessed as intact mitochondrial membrane potential at IC50 measured after 24 hrs by JC-1 staining based flow cytometric analysis (reference value: 80%); format: functional
C6 [10] = experiment: Induction of mitochondrial membrane potential loss in rat C6 cells at IC50 measured after 24 hrs by JC-1 staining based flow cytometric analysis (reference value: 19.9%); format: functional
A549 [11] = experiment: Induction of mitochondrial membrane potential loss in human A549 cells assessed as intact mitochondrial membrane potential at IC50 measured after 24 hrs by JC-1 staining based flow cytometric analysis (reference value: 90.4%); format: functional
A549 [12] = experiment: Induction of mitochondrial membrane potential loss in human A549 cells at IC50 measured after 24 hrs by JC-1 staining based flow cytometric analysis (reference value: 9.8%); format: functional
C6 [13] = experiment: Induction of apoptosis in rat C6 cells assessed as caspase-3 negative cell level at IC50 after 24 hrs by FITC-A labeled flow cytometry (reference value: 96.4%); format: functional
C6 [14] = experiment: Induction of apoptosis in rat C6 cells assessed as caspase-3 positive cell level at IC50 after 24 hrs by FITC-A labeled flow cytometry (reference value: 4.8%); format: functional
A549 [15] = experiment: Induction of apoptosis in human A549 cells assessed as caspase-3 negative cell level at IC50 after 24 hrs by FITC-A labeled flow cytometry (reference value: 98.1%); format: functional
A549 [16] = experiment: Induction of apoptosis in human A549 cells assessed as caspase-3 positive cell level at IC50 after 24 hrs by FITC-A labeled flow cytometry (reference value: 2.1%); format: functional
[17] = molecular target: RAC-alpha serine/threonine-protein kinase (Rattus norvegicus, UniProt P47196); experiment: Inhibition of Akt in rat C6 cells after 24 hrs by ELISA; format: cell-based
Chain of RAC-alpha serine/threonine-protein kinase (Rattus norvegicus, UniProt P47196) (P47196 whole entry): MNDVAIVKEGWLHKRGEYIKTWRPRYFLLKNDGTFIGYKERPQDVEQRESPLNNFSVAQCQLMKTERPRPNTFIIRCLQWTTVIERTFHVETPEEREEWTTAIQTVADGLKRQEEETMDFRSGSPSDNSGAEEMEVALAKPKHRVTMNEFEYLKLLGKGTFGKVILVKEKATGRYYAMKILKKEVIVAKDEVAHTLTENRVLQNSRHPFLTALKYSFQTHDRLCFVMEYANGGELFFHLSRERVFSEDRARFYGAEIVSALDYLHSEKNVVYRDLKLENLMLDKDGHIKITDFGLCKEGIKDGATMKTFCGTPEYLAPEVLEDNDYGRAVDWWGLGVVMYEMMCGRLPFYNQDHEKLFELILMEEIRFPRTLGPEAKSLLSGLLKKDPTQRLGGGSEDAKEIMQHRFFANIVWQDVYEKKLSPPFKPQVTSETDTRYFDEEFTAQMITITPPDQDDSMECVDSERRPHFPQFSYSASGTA
Procedure, shortened: (§3)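 In-cell colorimetric ELISA: 10,000 cells/well were treated 24 h, then fixed in 4% formaldehyde for 15 min, permeabilised, quenched and blocked. Primary antibody ran overnight at 4 °C, then HRP conjugate for 30 min, then TMB; absorbance was read at 450 nm. Wells were in triplicate and blank-subtracted. Activity is relative to untreated cells; IC50 came from graphs of three concentrations.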

[18] = molecular target: RAC-alpha serine/threonine-protein kinase (Homo sapiens, UniProt P31749); experiment: Inhibition of Akt in human A549 cells after 24 hrs by ELISA; format: cell-based; procedure, shortened: as §3
Chain of RAC-alpha serine/threonine-protein kinase (Homo sapiens, UniProt P31749) (P31749 whole entry): as the sequence (P47196 whole entry) above, with N2S, E46D, S50A, R112K, T117E, A137S, T389K, N410G, D415H counted along it

Focal adhesion kinase 1 = Focal adhesion kinase 1 (Rattus norvegicus, UniProt O35346); experiment: Inhibition of FAK phasphorylation at Tyr397 residues in rat C6 cells after 24 hrs by ELISA; format: cell-based
Chain of Focal adhesion kinase 1 (O35346 whole entry): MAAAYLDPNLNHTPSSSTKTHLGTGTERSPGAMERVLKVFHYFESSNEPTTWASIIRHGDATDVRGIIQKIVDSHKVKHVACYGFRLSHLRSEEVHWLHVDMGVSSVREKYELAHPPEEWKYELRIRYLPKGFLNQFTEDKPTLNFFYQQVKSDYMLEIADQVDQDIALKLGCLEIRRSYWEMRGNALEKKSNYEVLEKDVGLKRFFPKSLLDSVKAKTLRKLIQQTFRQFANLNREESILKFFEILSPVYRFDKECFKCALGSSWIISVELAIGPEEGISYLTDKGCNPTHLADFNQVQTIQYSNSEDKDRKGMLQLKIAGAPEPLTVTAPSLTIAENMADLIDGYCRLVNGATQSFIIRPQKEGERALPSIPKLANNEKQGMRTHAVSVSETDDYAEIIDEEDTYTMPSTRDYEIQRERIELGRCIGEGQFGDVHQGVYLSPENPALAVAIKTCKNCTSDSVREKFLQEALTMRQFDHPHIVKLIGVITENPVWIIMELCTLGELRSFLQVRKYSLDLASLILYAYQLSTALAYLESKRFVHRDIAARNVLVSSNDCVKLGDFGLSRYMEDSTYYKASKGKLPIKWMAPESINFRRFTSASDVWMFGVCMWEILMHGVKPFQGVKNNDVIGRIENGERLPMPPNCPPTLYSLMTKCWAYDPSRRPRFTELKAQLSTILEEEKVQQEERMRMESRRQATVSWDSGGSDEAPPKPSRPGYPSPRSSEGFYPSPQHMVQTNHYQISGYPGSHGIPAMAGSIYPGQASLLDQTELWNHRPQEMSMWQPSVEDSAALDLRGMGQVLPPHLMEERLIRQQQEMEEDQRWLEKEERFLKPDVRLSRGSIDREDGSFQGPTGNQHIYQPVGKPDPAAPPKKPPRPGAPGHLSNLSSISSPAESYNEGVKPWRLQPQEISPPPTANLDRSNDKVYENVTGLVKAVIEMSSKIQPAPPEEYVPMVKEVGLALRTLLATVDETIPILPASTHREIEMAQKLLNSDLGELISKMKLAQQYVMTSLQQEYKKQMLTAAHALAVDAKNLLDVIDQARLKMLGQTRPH
Procedure, shortened: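 Cell-based colorimetric ELISA in C6 cells treated 24 h: cells were fixed in 4% formaldehyde for 20 min, quenched, and blocked for 1 h. Anti-FAK pTyr397, anti-FAK and anti-GAPDH primaries ran overnight at 4 °C, then HRP secondaries for 1.5 h and substrate for 30 min. OD450 was read in duplicate wells; pFAK was normalised to GAPDH. IC50 came from graphs of three concentrations.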

A549 [19] = experiment: Induction of apoptotic morphological alterations in human A549 cells assessed as rounding of cells at IC50 after 24 hrs by transmission electron microscopy; format: functional, cell-based
Procedure, shortened: (§4)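 Cells were fixed in 2.5% glutaraldehyde in 0.1 M PBS pH 7.4 and held overnight at 4 °C, then agar-embedded and post-fixed in 2% osmium tetroxide. They were dehydrated through graded ethanol, embedded in EPON 812, ultrathin-sectioned and examined by transmission electron microscopy.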

A549 [20] = experiment: Induction of apoptotic morphological alterations in human A549 cells assessed as disruption of cellular organization at IC50 after 24 hrs by transmission electron microscopy; format: functional, cell-based; procedure, shortened: as §4
A549 [21] = experiment: Induction of apoptotic morphological alterations in human A549 cells assessed as cell shrinkage at IC50 after 24 hrs by transmission electron microscopy; format: functional, cell-based; procedure, shortened: as §4
A549 [22] = experiment: Induction of apoptotic morphological alterations in human A549 cells assessed as DNA condensation at IC50 after 24 hrs by transmission electron microscopy; format: functional, cell-based; procedure, shortened: as §4
A549 [23] = experiment: Induction of apoptotic morphological alterations in human A549 cells assessed as organellar membrane damage at IC50 after 24 hrs by transmission electron microscopy; format: functional, cell-based; procedure, shortened: as §4
C6 [24] = experiment: Induction of apoptotic morphological alterations in rat C6 cells assessed as rounding of cells at IC50 after 24 hrs by transmission electron microscopy; format: functional, cell-based; procedure, shortened: as §4
C6 [25] = experiment: Induction of apoptotic morphological alterations in rat C6 cells assessed as disruption of cellular organization at IC50 after 24 hrs by transmission electron microscopy; format: functional, cell-based; procedure, shortened: as §4
C6 [26] = experiment: Induction of apoptotic morphological alterations in rat C6 cells assessed as cell shrinkage at IC50 after 24 hrs by transmission electron microscopy; format: functional, cell-based; procedure, shortened: as §4
C6 [27] = experiment: Induction of apoptotic morphological alterations in rat C6 cells assessed as DNA condensation at IC50 after 24 hrs by transmission electron microscopy; format: functional, cell-based; procedure, shortened: as §4
C6 [28] = experiment: Induction of apoptotic morphological alterations in rat C6 cells assessed as organellar membrane damage at IC50 after 24 hrs by transmission electron microscopy; format: functional, cell-based; procedure, shortened: as §4
A549 [29] = experiment: Induction of apoptotic morphological alterations in human A549 cells assessed as increase in large vacuoles in cytoplasm containing degraded cellular material at IC50 after 24 hrs by transmission electron microscopy; format: functional, cell-based; procedure, shortened: as §4
A549 [30] = experiment: Induction of apoptotic morphological alterations in human A549 cells assessed as membrane damage at IC50 after 24 hrs by transmission electron microscopy; format: functional, cell-based; procedure, shortened: as §4
A549 [31] = experiment: Induction of apoptotic morphological alterations in human A549 cells assessed as nuclear fragmentation at IC50 after 24 hrs by transmission electron microscopy; format: functional, cell-based; procedure, shortened: as §4
C6 [32] = experiment: Induction of apoptotic morphological alterations in rat C6 cells assessed as chromatin condensation at IC50 after 24 hrs by transmission electron microscopy; format: functional, cell-based; procedure, shortened: as §4
C6 [33] = experiment: Induction of apoptotic morphological alterations in rat C6 cells assessed as large vacuoles at IC50 after 24 hrs by transmission electron microscopy; format: functional, cell-based; procedure, shortened: as §4
C6 [34] = experiment: Induction of apoptotic morphological alterations in rat C6 cells assessed as membrane damage at IC50 after 24 hrs by transmission electron microscopy; format: functional, cell-based; procedure, shortened: as §4

Row | SMILES | IC50 (C6 [1]) [µM] | IC50 (A549 [2]) [µM] | IC50 (NIH3T3) [µM] | selectivity ratio [3] | selectivity ratio [4] | Activity (C6 [5]) [%] | Activity (C6 [6]) [%] | Activity (A549 [7]) [%] | Activity (A549 [8]) [%] | Activity (C6 [9]) [%] | Activity (C6 [10]) [%] | Activity (A549 [11]) [%] | Activity (A549 [12]) [%] | Activity (C6 [13]) [%] | Activity (C6 [14]) [%] | Activity (A549 [15]) [%] | Activity (A549 [16]) [%] | IC50 [17] [µM] | IC50 [18] [µM] | IC50 (Focal adhesion kinase 1) [µM] | further results
1 | O=C(CSc1nnc(COc2ccc3c(c2)CCCC3)o1)Nc1nc2ccccc2s1 | 153 | 247 | 96.7 | 0.63 | 0.39 | – | – | – | – | – | – | – | – | – | – | – | – | – | – | – | –
2 | O=C(CSc1nnc(COc2ccc3c(c2)CCCC3)o1)Nc1nc2ccc([N+](=O)[O-])cc2s1 | 98.3 | 233 | 336 | 3.41 | 1.44 | – | – | – | – | – | – | – | – | – | – | – | – | – | – | – | –
3 | O=C(CSc1nnc(COc2ccc3c(c2)CCCC3)o1)Nc1nc2ccc(Cl)cc2s1 | 237 | 263 | 247 | 1.04 | 0.94 | – | – | – | – | – | – | – | – | – | – | – | – | – | – | – | –
4 | O=C(CSc1nnc(COc2ccc3c(c2)CCCC3)o1)Nc1ncc([N+](=O)[O-])s1 | 66.7 | 115 | > 403 | > 6.04 | > 3.5 | 12.3 | 80.8 | 25.3 | 67.8 | 0.6 | 98 | 2.4 | 95.5 | 90.1 | 11.3 | 95.1 | 5.4 | 44.5 | 138 | 105 | Activity (A549 [19]): Active; Activity (A549 [20]): Active; Activity (A549 [21]): Active; Activity (A549 [22]): Active; Activity (A549 [23]): Active; Activity (C6 [24]): Active; Activity (C6 [25]): Active; Activity (C6 [26]): Active; Activity (C6 [27]): Active; Activity (C6 [28]): Active
5 | CCOc1ccc2nc(NC(=O)CSc3nnc(COc4ccc5c(c4)CCCC5)o3)sc2c1 | 93.3 | 283 | > 403 | > 4.32 | > 1.42 | – | – | – | – | – | – | – | – | – | – | – | – | – | – | – | –
6 | COc1ccc2nc(NC(=O)CSc3nnc(COc4ccc5c(c4)CCCC5)o3)sc2c1 | 4.63 | 39.3 | 94.3 | 20.4 | 2.4 | 5 | 92.3 | 12.2 | 71.7 | 24.4 | 74.4 | 69.8 | 27.9 | 69.8 | 33.9 | 76.4 | 25 | 2.6 | 27.5 | 19.5 | Activity (A549 [19]): Active; Activity (A549 [20]): Active; Activity (A549 [21]): Active; Activity (A549 [22]): Active; Activity (A549 [23]): Active; Activity (C6 [24]): Active; Activity (C6 [25]): Active; Activity (C6 [26]): Active; Activity (C6 [27]): Active; Activity (C6 [28]): Active; Activity (A549 [29]): Active; Activity (A549 [30]): Active; Activity (A549 [31]): Active; Activity (C6 [32]): Active; Activity (C6 [33]): Active; Activity (C6 [34]): Active
7 | O=C(CSc1nnc(COc2ccc3c(c2)CCCC3)o1)Nc1nccs1 | 213 | 228 | > 403 | > 1.89 | > 1.76 | – | – | – | – | – | – | – | – | – | – | – | – | – | – | – | –
8 | O=C(CSc1nnc(COc2ccc3c(c2)CCCC3)o1)Nc1nc2ccc(F)cc2s1 | 89.3 | 91.7 | 292 | 3.27 | 3.18 | 11.9 | 84.9 | 17 | 79.1 | 32.6 | 60.1 | 78.2 | 21 | 90.8 | 11.7 | 93.5 | 7.1 | 165 | 98.3 | 118 | Activity (A549 [19]): Active; Activity (A549 [20]): Active; Activity (A549 [21]): Active; Activity (A549 [22]): Active; Activity (A549 [23]): Active; Activity (C6 [24]): Active; Activity (C6 [25]): Active; Activity (C6 [26]): Active; Activity (C6 [27]): Active; Activity (C6 [28]): Active
9 | Cc1ccc2nc(NC(=O)CSc3nnc(COc4ccc5c(c4)CCCC5)o3)sc2c1 | 108 | 210 | > 403 | > 3.72 | > 1.92 | – | – | – | – | – | – | – | – | – | – | – | – | – | – | – | –
10 | CCn1c(-c2nonc2N)nc2c(C#CC(C)(C)O)ncc(OC[C@H]3CCCNC3)c21 [GSK-690693] | 14.5 | 105 | – | – | – | – | – | – | – | – | – | – | – | – | – | – | – | 6.97 | – | – | –
